Type in all cases: functional
Assay [1] relates to Haemophilus. The experiment in a line: In vitro inhibitory activity against Haemophilus AmpR (37).
Assay [2] relates to Haemophilus. The assay is described as follows: In vitro inhibitory activity against Haemophilus AmpS (43).
Assay [3] concerns Mus musculus. The experiment in a line: In Vivo evaluation for its effective dose against Haemophilus influenzae (351RD7 AmpR beta (+)). A digest of the protocol: (§1)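 Male Charles River CD1 mice, 20-22 g, 10 per dose group, infected intraperitoneally with 0.5 mL diluted overnight broth culture (physiological buffer or 5% hog mucine) at 10-100 times the minimal lethal dose. Compound suspended in carboxymethylcellulose, 0.5 mL given orally immediately and 4 h postinfection. Survival followed 8-10 days; ED50 (unitary dose protecting 50% from death) by Litchfield-Wilcoxon probit method.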

In assay [4] the test system is Mus musculus. The experiment in a line: In Vivo evaluation for its effective dose against Haemophilus influenzae (351GR1). A digest of the protocol:
as §1

In assay [5] the test system is Mus musculus. The assay is described as follows: In Vivo evaluation for its effective dose against Haemophilus influenzae (351TO19 AmpR beta (-)). Put shortly:
as §1

In a further assay the test system is Escherichia coli. The assay is described as follows: In vitro inhibitory activity against Escherichia coli (250 UC5). A digest of the protocol: (§2)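 Two-fold agar dilution on Mueller-Hinton agar (pH 7.4). Inoculum from overnight plate cultures suspended in Mueller-Hinton broth, adjusted to 10^9 CFU/mL, diluted 1:200 and spotted by multipoint inoculator at about 10^4 CFU/spot. Plates incubated 37 °C for 20 h. MIC taken as lowest concentration with no visible growth.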

Assay [6] relates to Haemophilus influenzae. The experiment in a line: In vitro inhibitory activity against Haemophilus influenzae (351CB12). A digest of the protocol: as §2
The test system of assay [7] is Haemophilus influenzae. The assay is described as follows: In vitro inhibitory activity against Haemophilus influenzae (351HT3). Put shortly:
as §2

In assay [8] the test system is Staphylococcus epidermidis. The experiment in a line: In vitro inhibitory activity against Staphylococcus epidermidis (EryRi 012GO11i). A digest of the protocol: as §2
Assay [9] has as its system Staphylococcus aureus. The assay is described as follows: In vitro inhibitory activity against Staphylococcus aureus (011UC4). Put shortly:
as §2

In assay [10] the test system is Staphylococcus aureus. The experiment in a line: In vitro inhibitory activity against Staphylococcus aureus (EryRi 011GO25i). Put shortly: as §2
Assay [11] deals with Streptococcus pneumoniae. The experiment in a line: In vitro inhibitory activity against Streptococcus pneumoniae (032UC1). Put shortly:
as §2

In assay [12] the test system is Streptococcus pneumoniae. The assay is described as follows: In vitro inhibitory activity against Streptococcus pneumoniae (EryRc 030SJ1). Put shortly: as §2
Assay [13] relates to Streptococcus pneumoniae. The assay is described as follows: In vitro inhibitory activity against Streptococcus pneumoniae (EryRi 030SJ5i). A digest of the protocol: as §2
The subject of the next assay is Streptococcus pyogenes. The assay is described as follows: In vitro inhibitory activity against Streptococcus pyogenes (02A1UC1). Put shortly: as §2
Assay [14] deals with Staphylococcus aureus. The assay is described as follows: In vitro inhibitory activity against Staphylococcus aureus (EryRc 011CB20). A digest of the protocol:
as §2

Converted amounts (≈) assume the structure as drawn.

This is an account of results in ChEMBL document CHEMBL1131139, “Synthesis and antibacterial activity of ketolides (6-O-methyl-3-oxoerythromycin derivatives): a new class of antibacterials highly potent against macrolide-resistant and -susceptible respiratory pathogens” (1998).

Consider `CC1(C)S[C@@H]2[C@H](NC(=O)[C@H](N)c3ccccc3)C(=O)N2[C@H]1C(=O)O` [AMPICILLIN], for which the MIC50 came to 1.2 µg/mL (≈ 3.43 µM) in the assay on Haemophilus [1] and 0.3 µg/mL (≈ 0.859 µM) against Haemophilus [2]. Moreover, the MIC90 in the assay on Haemophilus [1] came out at 1 µg/mL (≈ 2.86 µM); in the assay on Haemophilus [2] it was 0.6 µg/mL (≈ 1.72 µM). The ED50 with Mus musculus [3] is more than 600 mg/kg; with Mus musculus [4], 5.5 mg/kg; with Mus musculus [5], 39 mg/kg.
`CC[C@H]1OC(=O)[C@H](C)C(=O)[C@H](C)[C@@H](O[C@@H]2O[C@H](C)C[C@H](N(C)C)[C@H]2O)[C@](C)(OC)C[C@@H](C)C(=O)[C@H](C)[C@H]2N(CCCc3ccccc3)C(=O)O[C@]12C`: the MIC in the assay with Escherichia coli is 40 µg/mL (≈ 54.7 µM); in the assay on Haemophilus influenzae [6] it was 10 µg/mL (≈ 13.7 µM); in the assay with Haemophilus influenzae [7], 40 µg/mL (≈ 54.7 µM); in assay [8], 1.2 µg/mL (≈ 1.64 µM); in the assay on Staphylococcus aureus [9], 1.2 µg/mL (≈ 1.64 µM); against Staphylococcus aureus [10], 2.5 µg/mL (≈ 3.42 µM). Moreover, the MIC against Streptococcus pneumoniae [11] is 0.3 µg/mL (≈ 0.41 µM); against Streptococcus pneumoniae [12], 40 µg/mL (≈ 54.7 µM); against Streptococcus pneumoniae [13] it was 20 µg/mL (≈ 27.4 µM); in the assay with Streptococcus pyogenes, 0.15 µg/mL (≈ 0.205 µM); in the assay with Staphylococcus aureus [14], 40 µg/mL (≈ 54.7 µM).
As to `CC[C@H]1OC(=O)[C@H](C)C(=O)[C@H](C)[C@@H](O[C@@H]2O[C@H](C)C[C@H](N(C)C)[C@H]2O)[C@](C)(OC)C[C@@H](C)/C(=N\OCCN2CCOCC2)[C@H](C)[C@@H](O)[C@]1(C)O`, the MIC against Escherichia coli worked out at 40 µg/mL (≈ 55.9 µM); against Haemophilus influenzae [6], 40 µg/mL (≈ 55.9 µM); in the assay on Haemophilus influenzae [7], 40 µg/mL (≈ 55.9 µM); in assay [8], 2.5 µg/mL (≈ 3.49 µM); with Staphylococcus aureus [9] it was 1.2 µg/mL (≈ 1.68 µM); in the assay with Staphylococcus aureus [10] it was 10 µg/mL (≈ 14 µM). For the same molecule, the MIC against Streptococcus pneumoniae [11] was 40 µg/mL (≈ 55.9 µM); with Streptococcus pneumoniae [12], 5 µg/mL (≈ 6.98 µM); against Streptococcus pneumoniae [13], 20 µg/mL (≈ 27.9 µM); in the assay with Streptococcus pyogenes, 0.15 µg/mL (≈ 0.21 µM); against Staphylococcus aureus [14], 40 µg/mL (≈ 55.9 µM).
As to `CC[C@H]1OC(=O)[C@H](C)C(=O)[C@H](C)[C@@H](O[C@@H]2O[C@H](C)C[C@H](N(C)C)[C@H]2O)[C@](C)(OC)C[C@@H](C)/C(=N/OCOCCOC)[C@H](C)[C@@H](O)[C@]1(C)O`, the MIC against Escherichia coli was determined as 40 µg/mL (≈ 57.9 µM); in the assay on Haemophilus influenzae [6], 40 µg/mL (≈ 57.9 µM); with Haemophilus influenzae [7], 40 µg/mL (≈ 57.9 µM); in assay [8], 1.2 µg/mL (≈ 1.74 µM); against Staphylococcus aureus [9], 1.2 µg/mL (≈ 1.74 µM); with Staphylococcus aureus [10], 2.5 µg/mL (≈ 3.62 µM). The MIC in the assay with Streptococcus pneumoniae [11] stood at 0.15 µg/mL (≈ 0.217 µM); with Streptococcus pneumoniae [12] it was 40 µg/mL (≈ 57.9 µM); against Streptococcus pneumoniae [13], 10 µg/mL (≈ 14.5 µM); in the assay on Streptococcus pyogenes, 0.15 µg/mL (≈ 0.217 µM); against Staphylococcus aureus [14], 40 µg/mL (≈ 57.9 µM).
In the case of `CC[C@H]1OC(=O)[C@H](C)C(=O)[C@H](C)[C@@H](O[C@@H]2O[C@H](C)C[C@H](N(C)C)[C@H]2O)[C@](C)(OC)C[C@@H](C)/C(=N\OCCNCCCn2ccnc2)[C@H](C)[C@@H](O)[C@]1(C)O`, the MIC was 40 µg/mL (≈ 53.1 µM) against Escherichia coli; 5 µg/mL (≈ 6.63 µM) in the assay with Haemophilus influenzae [6]; 5 µg/mL (≈ 6.63 µM) in the assay with Haemophilus influenzae [7]; 1.2 µg/mL (≈ 1.59 µM) in assay [8]; 0.3 µg/mL (≈ 0.398 µM) against Staphylococcus aureus [9]; 2.5 µg/mL (≈ 3.32 µM) against Staphylococcus aureus [10]. Besides, the MIC came out at 0.3 µg/mL (≈ 0.398 µM) in the assay on Streptococcus pneumoniae [11]; 40 µg/mL (≈ 53.1 µM) against Streptococcus pneumoniae [12]; 20 µg/mL (≈ 26.5 µM) in the assay on Streptococcus pneumoniae [13]; 0.04 µg/mL (≈ 0.0531 µM) with Streptococcus pyogenes; 40 µg/mL (≈ 53.1 µM) in the assay on Staphylococcus aureus [14].
Consider `CC[C@H]1OC(=O)[C@H](C)C(=O)[C@H](C)[C@@H](O[C@@H]2O[C@H](C)C[C@H](N(C)C)[C@H]2O)[C@](C)(OC)C[C@@H](C)C(=O)[C@H](C)[C@H]2N(N)C(=O)O[C@]12C`, for which the MIC in the assay on Escherichia coli worked out at 40 µg/mL (≈ 63.7 µM); in the assay with Haemophilus influenzae [6] it was 10 µg/mL (≈ 15.9 µM); against Haemophilus influenzae [7] it was 10 µg/mL (≈ 15.9 µM); in assay [8], 1.2 µg/mL (≈ 1.91 µM); against Staphylococcus aureus [9], 1.2 µg/mL (≈ 1.91 µM); against Staphylococcus aureus [10] it was 1.2 µg/mL (≈ 1.91 µM). The MIC came to 0.08 µg/mL (≈ 0.127 µM) with Streptococcus pneumoniae [11]; 40 µg/mL (≈ 63.7 µM) against Streptococcus pneumoniae [12]; 40 µg/mL (≈ 63.7 µM) against Streptococcus pneumoniae [13]; 0.15 µg/mL (≈ 0.239 µM) with Streptococcus pyogenes; 40 µg/mL (≈ 63.7 µM) against Staphylococcus aureus [14].
On to `CC[C@H]1OC(=O)[C@H](C)C(=O)[C@H](C)[C@@H](O[C@@H]2O[C@H](C)C[C@H](N(C)C)[C@H]2O)[C@](C)(OC)C[C@@H](C)/C(=N\OC2CCCN(CCCc3ccccc3)C2)[C@H](C)[C@@H](O)[C@]1(C)O` (stereo partly drawn), for which the MIC turned out to be 40 µg/mL (≈ 49.7 µM) in the assay on Escherichia coli; 0.6 µg/mL (≈ 0.746 µM) in the assay on Haemophilus influenzae [6]; 5 µg/mL (≈ 6.22 µM) against Haemophilus influenzae [7]; 0.6 µg/mL (≈ 0.746 µM) in [8]; 0.3 µg/mL (≈ 0.373 µM) with Staphylococcus aureus [9]; 0.6 µg/mL (≈ 0.746 µM) with Staphylococcus aureus [10]. Further, the MIC against Streptococcus pneumoniae [11] was 0.08 µg/mL (≈ 0.0995 µM); against Streptococcus pneumoniae [12], 1.2 µg/mL (≈ 1.49 µM); against Streptococcus pneumoniae [13] it was 0.3 µg/mL (≈ 0.373 µM); against Streptococcus pyogenes it was 0.08 µg/mL (≈ 0.0995 µM); in the assay on Staphylococcus aureus [14] it was 40 µg/mL (≈ 49.7 µM).
